Reference: ChEMBL document CHEMBL1132942, “Quinolones: novel probes in antifilarial chemotheraphy” (2000)

What was measured:
[1] = system: Acanthocheilonema viteae; test: (§1) Tested in vivo for Acanthocheilonema viteae at 200 mg/kg X 5 days(perorally); format: functional; settings: route oral
Method in brief: (§2)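 A. viteae transmitted to male M. coucha (6 weeks old) via vector tick Ornithodorus moubata. Test agents given orally at 200 mg/kg daily for five consecutive days. Micro- and macrofilaricidal activity assessed per earlier-described methods.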

[2] = system: Acanthocheilonema viteae; test: as §1; format: functional; settings: route oral; method in brief: as §2; remark: listed apart in the source
[3] = Tested in vivo for sterilization of female worms; format: functional, Acanthocheilonema viteae; design: concentration or dose not given beside the values

| Compound | Reduction [1] | Reduction [2] | Reduction [3] |
| --- | --- | --- | --- |
| CCCCCCCCNC(=O)c1cnc2c(F)cccc2c1O | 47% | 37% | 25% |
| O=C(NC1CCCCC1)c1cnc2ccc(F)cc2c1O | 31% | 50% | 36% |
| CCN(CC)CCCC(C)NC(=O)c1cnc2cc(Cl)c(F)cc2c1O (stereo unspecified) | 0% | 60% | 0% |
| O=C(NC1CCCCC1)c1cnc2ccccc2c1O | 100% | 90% |  |
| O=C(NC1CCCCC1)c1cnc2ccc([N+](=O)[O-])cc2c1O | 0% | 54% | 0% |
| CCCCCCCCNC(=O)c1cnc2c(C)cccc2c1O | 0% | 17% | 0% |
| CCCCCCCCNC(=O)c1cnc2ccccc2c1O | 0% | 25% | 0% |
| CCCCCCCCNC(=O)c1cnc2ccc(Cl)cc2c1O | 50% | 30% | 0% |
| CCN(CC)CCCC(C)NC(=O)c1cnc2ccc([N+](=O)[O-])cc2c1O (stereo unspecified) | 0% | 54% | 0% |
| O=C(NC1CCCCC1)c1cnc2cc([N+](=O)[O-])ccc2c1O | 80% | 24% | 0% |
| CCCCCCCCNC(=O)c1cnc2ccc(F)cc2c1O | 0% | 48% | 0% |
| CCCCCCCCNC(=O)c1cnc2ccc([N+](=O)[O-])cc2c1O | 38% | 40% | 100% |
| Cc1cccc2c(O)c(C(=O)NC3CCCCC3)cnc12 | 0% | 54% | 0% |
| CCN(CC)C(=O)N1CCN(C)CC1.O=C(O)CC(O)(CC(=O)O)C(=O)O [DIETHYLCARBAMAZINE CITRATE] | 0% | 90% | 0% |
